Bioassay records (PubChem)
This is one part of a sample in which hits are shown more often than they occur.
Hsp70 act: switches on Hsp70 transcription; activation, % at 10 µM; 200,000 compounds, 0.04% hits; HeLa Hsp70 promoter luciferase reporter, luminescence; scaled: vehicle 0, proteasome-inhibitor control 100%;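 active = activation above the mean across all tested compounds plus 3 SD, cutoff set per campaign, cut at about 5.5% in these data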
T cruzi repl: T. cruzi replication inhibition; T. cruzi beta-gal in NIH3T3, luminescence, 90 h; inhibition, % (test concentration not listed); 300,000 compounds, 1.4% hits;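 active = mean inhibition across valid replicates above about 55%, limit read from the data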;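 note: signal also drops with host cell toxicity which is not excluded here; higher percent means less beta-gal luminescence so fewer parasites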
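System – NIH/3T3 host cells with β-galactosidase reporter T. cruzi · Doses – single 50 nL compound addition per well in DMSO · Reagent – 5000 T. cruzi trypomastigotes/well · Medium – Low-serum DMEM with 2% FBS · Timing – ≥90 h infection period, 3 h prior cell attachment · Evaluation – parasite load inhibition, % · Technique – GalScreen luminescence, 60 min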
HSF1 activator: increases HSF-1 driven luciferase reporter signal; NIH3T3-HGL HSF-1 luciferase reporter, MG132, 8 h; 100% = twice DMSO control signal; activation, % at 9 µM; 300,000 compounds, 1.7% hits; AID 504408;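 active = mean replicate activation of at least 50% with a set share of replicates each reaching 50%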
HSF1 inhib: HSF1 inhibition. activity change, negative = inhibition, % at 7.5 µM (by protocol). 300,000 compounds, 0.77% hits. AID 2098. NIH3T3-HGL HSE-luciferase, MG132-induced, luminescence 8 h; hits give low values;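 active = more than half of replicate wells show activity change below -50%, luminescence cut by over half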;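 note: luciferase reports HSF-1 transcriptional activity via heat shock element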
Lmaj promast: inhibitors of Leishmania major promastigote growth; Leishmania major promastigotes, resazurin fluorescence viability; inhibition, % at 10 µM; 200,000 compounds, 9% hits; in the data active = inhibition above about 50%;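 note: promastigotes grown with compound for 44 hours at 28 °C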
Large screens that a line does not name were inactive.

Cc1cccc(C)c1NC(=O)C[N+](C)(C)CC(O)COc1cccc2ccccc12 (stereo not given)	none
CC(C)[C@H](NC(=O)c1ccccc1)C(=O)OCC(=O)N1CCN(C(=O)c2ccco2)CC1	none
Cc1ccc(-n2nnnc2C(Cl)(Cl)c2nnnn2-c2ccc(C)cc2)cc1	T cruzi repl 63
COc1ccc(CCC(=O)Nc2ccc(Cl)c(S(=O)(=O)N3CCCC3)c2)cc1	none (no result: Hsp70 act, Lmaj promast)
CC(C(=O)Nc1cccc([N+](=O)[O-])c1)N1CCN(C/C=C/c2ccccc2)CC1 (stereo not given)	Lmaj promast 81.5
C=CCNCCCOc1ccc(C(C)(C)c2ccccc2)cc1	Lmaj promast 100
COc1cc2ncnc(NCc3ccc(F)cc3)c2cc1OC	none (no result: Hsp70 act, Lmaj promast)
N#Cc1c(N(CCO)CCO)nc(N)c2c(N)nc3c(c12)CC(=O)N3CC1CCCO1 (stereo not given)	none (no result: Hsp70 act, Lmaj promast)
COC(CN(C)C(C(=O)NC1CCCCC1)c1ccccc1)OC (stereo not given)	none
Cc1ccc(-n2cc(CN3CCC(CO)(Cc4cccc(C(F)(F)F)c4)CC3)cn2)cc1	T cruzi repl 61, Lmaj promast 99
COc1ccc(-n2nc(C(=O)O)cc2-c2ccccc2)cc1	none (no result: Hsp70 act, Lmaj promast)
CCCc1[nH]nc2c1C(c1ccccc1OCC)C(C#N)=C(N)O2 (stereo not given)	Lmaj promast 54
O=C(/C=C/c1ccccc1)NC(NC(=S)Nc1cc(Cl)ccc1Cl)C(Cl)(Cl)Cl (stereo not given)	T cruzi repl 75.1, Lmaj promast 99.3
Cc1ccccc1/[N+]([O-])=C/c1cccs1	HSF1 activator 94.7
CCOC(=O)c1c(C)oc2c1c(C(c1ccccc1)N1CCOCC1)c(O)c1ccccc12 (stereo not given)	none
CCNc1nc(NC(C)C)nc(N(C#N)CCOc2ccc(Cl)cc2Cl)n1	Lmaj promast 97
Cc1ccc(S(=O)(=O)CC(O)COc2ccc(C#N)cc2)cc1 (stereo not given)	none
CCN(CC)S(=O)(=O)c1ccc2c(c1)N(CC(=O)N1CCC(C(N)=O)CC1)C(=O)CO2	none (no result: Hsp70 act, Lmaj promast)
CCOc1ccccc1OCCNC1CCCC1	none
CC1=C(C(N)=O)C(c2cccnc2)n2nc(-c3cccc(Cl)c3)nc2N1 (stereo not given)	Lmaj promast 67
COC(=O)CCN1CCC(c2cc(-c3cccc(C(F)(F)F)c3)n[nH]2)CC1	none (no result: Hsp70 act, Lmaj promast)
O=C(Nc1ccc(Cl)cc1C(=O)N1CCCC1)c1cccc([N+](=O)[O-])c1	none
O=C(O)CCCC(=O)Nc1ccccc1C(=O)N1CCOCC1	none
CC1=NN(c2ccccc2)C(=O)/C1=C\C=C\c1ccccc1	HSF1 activator 98 (no result: Hsp70 act, Lmaj promast)
COC(=O)CSc1nc2[nH]ncc2c(=O)[nH]1	none
CC(=O)N1CCc2cc(S(=O)(=O)CCC(=O)Nc3ccccc3F)ccc21	none (no result: Hsp70 act, Lmaj promast)
O=C(c1ccc(-c2cc(Cl)ccc2Cl)o1)N1CCOCC1	none
C=CCNc1nc(-c2cc3ccccc3o2)cs1	none
CN(CC(=O)Nc1ccc(F)cc1)S(=O)(=O)c1ccc2c(c1)c(=O)n(C)c(=O)n2C	none (no result: Hsp70 act, Lmaj promast)
COc1ccc(NS(=O)(=O)c2cc(NC(=O)/C=C/c3cc(OC)ccc3OC)ccc2N2CCCCC2)cc1	Lmaj promast 92
Fc1ccc(-c2cc(-c3ccccc3)nc(-n3cccn3)n2)cc1	HSF1 inhib -69
CN(C(=O)Nc1ccc(Cl)cc1Cl)[C@H]1c2cc(Br)ccc2OC[C@H]1CO	none
O=C(NNS(=O)(=O)c1ccccc1[N+](=O)[O-])c1cc2ccccc2cc1O	none (no result: Hsp70 act, Lmaj promast)
O=C(Nc1ccc(-c2noc(CCc3ccccc3)n2)cc1)c1cccnc1	Lmaj promast 50
C=CCn1c(C)cc(C(=O)CSc2nc3ccccc3[nH]2)c1C	Lmaj promast 70
Cc1ccccc1OCC(=O)Nc1ccc(N2CCN(S(C)(=O)=O)CC2)cc1	none
COc1cc(/C=N/Nc2nncn2/N=C/c2ccc(O)c(OC)c2)ccc1O	none
CCCCN1C(=O)Cc2c1nc(N)c1c(N)nc(N(CCC)CCC)c(C#N)c21	T cruzi repl 74.1
CCC1CCCCN1C(=O)CCS(=O)(=O)c1ccc2c(c1)CCN2C(C)=O (stereo not given)	none (no result: Hsp70 act, Lmaj promast)
Cc1cccc2cc3c(N)c(C(=O)N4CCc5ccccc54)sc3nc12	none
COc1ccc(NC(=O)CSC2=NCCN2)cc1	none
Cc1c(Cl)cccc1NC(=S)N1CCN(Cc2ccccc2)CC1	none
Cc1cccc(-c2nnc(SCC(=O)N3c4ccccc4CCc4ccccc43)n2C)c1	Lmaj promast 90.6
Cc1c(NC(=O)C(C)OC(=O)CCc2ccccc2)c(=O)n(-c2ccccc2)n1C (stereo not given)	Lmaj promast 54
O=C1c2cccc3c(N4CCCCC4)ccc(c23)C(=O)N1c1ccc(Cl)cn1	none (no result: T cruzi repl, HSF1 activator, HSF1 inhib)
O=C(Cc1ccccc1F)Nc1nc(-c2cccs2)cs1	HSF1 activator 66
